One experiment deals with U87MG cells. Put plainly: Blocking of tracer cell binding by PD-L1 antibodies. The note with it: U87MG cells pre-incubated with 50 nM antibody, 4 °C, 30 min, then tracer 30 min. Type of experiment: cell-based, human. A digest of the protocol: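 U87MG cells (1 × 10^6 per sample, n = 3) pre-incubated with PBS or 50 nM PD-L1 monoclonal antibody, 4 °C, 30 min, then given 0.1 μCi Al[18F]F-NOTA-PCP1 at 4 °C for 30 min. Washed three times with PBS–0.1% Tween-20. Bound radioactivity gamma-counted and expressed as %ID. Compared with PBS-treated cells by unpaired two-tailed t test.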

Another experiment concerns U87MG tumors. Put plainly: Micro-PET/CT target engagement of PD-L1 antibodies. The format is in vivo, BALB/c nude mice. The note with it: U87MG model. A digest of the protocol: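 Female BALB/c nude mice (6–8 weeks, 18.0–23.0 g) carried subcutaneous right-flank U87MG xenografts (6 × 10^6 cells) grown to 100–300 mm3. Atezolizumab given at 0.05–20 mg/kg (n = 3). Imaged 24 or 120 h later: 6.0 ± 0.91 MBq tracer via tail vein, micro-PET/CT at 2 h post-injection under 1.5–2% isoflurane. 3D-OSEM/OP-MAP reconstruction with attenuation correction; manual tumour ROIs; uptake as %ID/cc.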

The target in experiment [1] is recombinant human PD-L1 protein (Homo sapiens, UniProt Q9NZQ7). Put plainly: SPR binding affinity. The note with it: read-out: Kd (dissociation rate constant). The essentials: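 SPR on a CM5 chip at 25 °C. Recombinant human PD-L1 immobilised; surface blocked at pH 8.5. Peptide in HEPES-buffered saline (pH 7.2–7.4, 0.005% P20) at seven concentrations, 1.5625–100 nM, injected at 10 μL/min: 120 s association, 360 s dissociation. Regenerated with glycine pH 2.0 for 15 s. Blank-subtracted sensorgrams fitted to give the dissociation rate constant.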
(In general: Surface plasmon resonance follows binding to a sensor surface in real time, without labels.)

The target of experiment [2] is recombinant murine PD-L1 protein (Mus musculus, UniProt Q9EP73). As to the kind of experiment: SPR binding affinity. The following applies: read-out: Kd (dissociation rate constant).

This note sets out measurements from article PMC10915797 (Molecular Pharmaceutics, 2024).

Sequence of recombinant murine PD-L1 protein (Q9EP73 19-290): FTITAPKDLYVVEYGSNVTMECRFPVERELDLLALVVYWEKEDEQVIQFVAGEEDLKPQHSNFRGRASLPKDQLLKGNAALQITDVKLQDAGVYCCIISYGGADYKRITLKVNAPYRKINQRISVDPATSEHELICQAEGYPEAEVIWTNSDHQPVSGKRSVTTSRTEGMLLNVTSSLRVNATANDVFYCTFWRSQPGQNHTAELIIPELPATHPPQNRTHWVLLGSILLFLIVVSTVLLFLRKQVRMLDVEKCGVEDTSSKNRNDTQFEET
Sequence of recombinant human PD-L1 protein (Q9NZQ7 19-290): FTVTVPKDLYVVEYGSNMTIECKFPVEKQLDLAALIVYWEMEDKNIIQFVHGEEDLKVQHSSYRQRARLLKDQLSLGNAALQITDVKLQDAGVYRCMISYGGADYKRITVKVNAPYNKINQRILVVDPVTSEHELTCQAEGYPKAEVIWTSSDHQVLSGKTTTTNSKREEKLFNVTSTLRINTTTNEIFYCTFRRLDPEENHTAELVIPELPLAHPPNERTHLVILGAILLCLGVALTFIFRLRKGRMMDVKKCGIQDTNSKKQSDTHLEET

Take AveMab: anti-PD-L1 monoclonal antibody: the “Al[^18F]F-NOTA-PCP1 cell uptake after antibody treatment” value (“Al[^18F]F-NOTA-PCP1 cell uptake” for short) with U87MG cells amounted to 1.40 ± 0.05 %ID.

Consider AtzMab: anti-PD-L1 monoclonal antibody, for which the “Al[^18F]F-NOTA-PCP1 cell uptake” value in the experiment on U87MG cells is recorded as 1.26 ± 0.05 %ID. Also, the “tumor Al[^18F]F-NOTA-PCP1 uptake on PET/CT after antibody” value worked out at 11.64 ± 1.13 %ID/cc in the experiment with U87MG tumors (AtzMab 0.05 mg/kg, at 120h, n = 3 (Figure 6B)); 6.17 ± 0.35 %ID/cc in the experiment with U87MG tumors (AtzMab 0.5 mg/kg, at 120h, n = 3 (Figure 6B)); 2.16 ± 0.20 %ID/cc in the experiment with U87MG tumors (AtzMab 5 mg/kg, 24 h, n = 3 (Figure 7B)); 6.91 ± 0.18 %ID/cc with U87MG tumors (AtzMab 5 mg/kg, 120 h, n = 3 (Figure 7B)); 2.19 ± 0.13 %ID/cc in the experiment with U87MG tumors (AtzMab 20 mg/kg, 24 h, n = 3 (Figure 7B)); 2.29 ± 0.04 %ID/cc with U87MG tumors (AtzMab 20 mg/kg, 120 h, n = 3 (Figure 7B)). In addition, the “tumor Al[^18F]F-NOTA-PCP1 uptake on PET/CT after antibody” value in the experiment on U87MG tumors (AtzMab 20 mg/kg, at 120h, n = 3 (Figure 6B)) is recorded as 2.02 ± 0.14 %ID/cc.

Take `CCCC[C@H]1C(=O)N(C)[C@@H](CCCC)C(=O)N[C@@H](CCCNC(=O)CCOCCOCCOCCNC(=O)CN2CCN(CC(=O)O)CCN(CC(=O)O)CC2)C(=O)N[C@H](C(=O)NCC(N)=O)CSCC(=O)N[C@@H](Cc2ccc(O)cc2)C(=O)N(C)[C@@H](C)C(=O)N[C@@H](CC(N)=O)C(=O)N2CCC[C@H]2C(=O)N[C@@H](Cc2c[nH]cn2)C(=O)N[C@@H](CC(C)C)C(=O)N2C[C@H](O)C[C@H]2C(=O)N[C@@H](Cc2c[nH]c3ccccc23)C(=O)N[C@@H](CO)C(=O)N[C@@H](Cc2cn(C)c3ccccc23)C(=O)N1C` [NOTA-PCP1]: the values for the koff in experiment [1] and in experiment [2] were 0.000593 s⁻¹ and 0.52 s⁻¹, respectively.

Consider DurMab: anti-PD-L1 monoclonal antibody, for which the “Al[^18F]F-NOTA-PCP1 cell uptake” value with U87MG cells was 1.34 ± 0.09 %ID.
